CYP2C9 inh: blocks human cytochrome P450 2C9; P11712; 96,000 tested, 20% active; CYP2C9 Supersomes, luciferin-H conversion, luminescence; inhibition, % at 5 µM;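 active means blocking of liver enzyme CYP2C9 beyond about 50% at 5 µM, limit read from the data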
Target sequence (P11712 whole entry, looked up): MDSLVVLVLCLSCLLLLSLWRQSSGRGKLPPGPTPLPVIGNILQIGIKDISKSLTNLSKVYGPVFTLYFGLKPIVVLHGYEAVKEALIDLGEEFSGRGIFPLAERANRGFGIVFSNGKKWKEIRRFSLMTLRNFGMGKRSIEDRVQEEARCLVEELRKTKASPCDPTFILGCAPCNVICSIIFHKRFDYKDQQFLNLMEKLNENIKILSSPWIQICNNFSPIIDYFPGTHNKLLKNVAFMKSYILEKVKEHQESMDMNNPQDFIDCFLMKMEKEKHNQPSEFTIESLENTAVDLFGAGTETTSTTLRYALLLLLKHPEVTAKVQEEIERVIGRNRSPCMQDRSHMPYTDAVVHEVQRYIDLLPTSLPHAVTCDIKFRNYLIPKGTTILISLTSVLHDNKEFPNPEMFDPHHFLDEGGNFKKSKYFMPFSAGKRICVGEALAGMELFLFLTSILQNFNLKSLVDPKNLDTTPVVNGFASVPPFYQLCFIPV
HIV Rev-RRE inh: inhibitors of HIV-1 Rev-RRE RNA interaction. Rev peptide-RRE RNA binding, FRET. inhibition, % at 8 µM. P05866. AID 704. 97,000 tested, 0.79% active;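 active means inhibition above the screen-wide mean plus 3 SD, cut at about 35% in these data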;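 further: 0% = median DMSO wells and 100% = median Neomycin B control wells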
Target sequence (P05866 whole entry, looked up): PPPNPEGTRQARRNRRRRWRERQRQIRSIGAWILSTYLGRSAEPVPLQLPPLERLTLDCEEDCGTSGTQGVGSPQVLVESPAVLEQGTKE
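Assay system: Labelled RRE RNA duplex and labelled Rev peptide | Times: 5 min preincubation and 15 min binding, 25 °C | Detection: FRET, ex 480 nm, em 540 and 671 nm | Evaluation: % inhibition of FRET ratio versus controls | Benchmarks: DMSO wells as 0% and neomycin B wells as 100% inhibition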
CYP2C19 inh: human CYP2C19 inhibition; P33261; inhibition, % at 5 µM; CYP2C19 Supersomes, luciferin-H EGE luminescence, 30 min; 96,000 tested, 21% active;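 active means CYP2C19 inhibition above a set limit at 5 µM in the primary screen, cut at about 50% in these data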;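 further: plate controls were negative control wells for no effect and 2.5 mM tranylcypromine positive control for full effect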
CYP2C9 act: increases human cytochrome P450 2C9 activity; P11712; recombinant CYP2C9, luciferin-H conversion, luminescence; active compounds read high; factor 1 = untreated enzyme, 0 = blocked; activation factor at 5 µM; 96,000 tested, 1.4% active; AID 1024;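 active means activation factor of 2 or more for CYP2C9 at a 5 µM dose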;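 further: 0 = sulfaphenazole-blocked wells and 1 = vehicle-only wells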
Cav32 inh: inhibitors of human Cav3.2 T-type calcium channel. Cav3.2-expressing cells, Fluo-4 calcium fluorescence FDSS; active compounds read low. 100,000 tested, 4% active. B-score at 10 µM;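 active means single-dose well whose peak fluorescence ratio is a statistical outlier from its plate by either plate-standardised score or position-corrected B-score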
CYP2C19 act: activators of human cytochrome P450 2C19; recombinant CYP2C19, luciferin-H EGE luminescence; active compounds read high; 0 = fully inhibited enzyme, 1 = untreated enzyme; 96,000 tested, under 10 active; AID 1025; activation factor at 5 µM;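 active means activation factor of at least 2 at 5 µM in the primary screen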;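 further: 0 = wells with 2.5 mM tranylcypromine and 1 = vehicle-only wells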
Numbers without * were called inactive; . = not tested or not shown; [ ] = remark or other dose. A selection: hits, their analogues and other compounds. The true share with any hit is near 27%.

SMILES	CYP2C9 inh	HIV Rev-RRE inh	CYP2C19 inh	CYP2C9 act	Cav32 inh	CYP2C19 act
O=C(Nc1cc(C(F)(F)F)ccc1N1CCOCC1)c1cccnc1	7	3	35	0.9	0.039	0.7
Cc1cccc(N(CC(N)=O)C2SC(=O)N(c3ccccc3)C2=O)c1 (configuration not stated)	-17	1	9	1.2	0.56	0.9
CCOC(=O)N1CCC(N2Cc3cccc(C(=O)Nc4ccc(F)cc4)c3C2=O)CC1	90*	10	44	0.1	1.2	0.6
O=C1CCC/C1=c1\s/c(=C\c2cccnc2)c(=O)n1-c1ccccc1	12	.	28	0.9	2.1	0.7
c1ccc(-n2c(SCc3ccncc3)nnc2-c2ccco2)cc1	76*	4	59*	0.2	1.6	0.4
Cc1nc(CS(=O)c2ccc(Cl)cc2)cc(NCc2ccc(Cl)cc2Cl)n1 (configuration not stated)	96*	17	91*	0	-5.8*	0.1
CCOC(=O)C(=CNc1cc(C)nn1-c1ccc(Cl)cc1)C(=O)OCC	77*	-6	71*	0.2	-1.4	0.3
COc1ccc(NC(C)C(=O)N/N=C/c2ccccc2OCc2ccc(Br)cc2)cc1 (configuration not stated)	69*	-9	30	0.3	-5.9*	0.7
N#C/C(C(=O)c1ccccc1)=C1/SC=C(N)N1c1ccccc1	92*	118*[fluorescence artefact?]	81*	0.1	-1.5	0.2
CCOc1ccc(NC(=O)C2CC(=O)N(CC)C(=Nc3ccc4c(c3)OCO4)S2)cc1 (configuration not stated)	20	7	-12	0.8	-2	1.1
CN(Cc1c(O)ccc2c1oc(=O)c1ccccc12)C1CCCCC1	26	.	50*	0.7	-1.5	0.5
Cc1cc(C)n(-c2ccc(C(=O)Nc3ccc(S(=O)(=O)NCc4ccco4)cc3)cc2)n1	66*	14	24	0.3	0.1	0.8
Cc1cccc(COCC(Cc2ccccc2)N2CCN(C(=O)c3cccc(C)c3)CCC2=O)c1 (configuration not stated)	.	.	.	.	-1.2	.
COC(=O)COc1ccc(Oc2cc(C)nc(SC)n2)nn1	-4	7	-1	1	-0.21	1
Cc1ccc(S(=O)(=O)N(CCC(=O)O)Cc2ccc(Cl)cc2)cc1	54*	0	37	0.5	-0.43	0.6
COC(=O)[C@@]1(Cc2ccc(OC)cc2)[C@H]2c3cc(C(=O)N(C)C)n(CCSCCO)c3C[C@H]2CN1C(=O)c1ccccc1	.	.	.	.	0.28	.
Cc1ccc(Cn2nnc3c(=O)[nH]c(C(=O)NCc4ccco4)nc32)cc1	4	.	1	1	-0.8	1
CC(=O)N(Cc1c(C)nn(-c2ccccc2)c1Cl)c1ccc(Cl)cc1	49	10	90*	0.5	-8.3*	0.1
Cc1ccc(N(CC(=O)NCc2ccco2)C(=O)CCC(=O)Nc2ccccn2)cc1C	30	0	96*	0.7	-2.7	0
CCCn1c(CNc2ccccc2O)nc2ccccc21	28	16	51*	0.7	0.47	0.5
NC(=O)c1ccsc1NC(=O)c1cccs1	.	11	.	.	0.49	.
CCOC(=O)N1CCN(C(=O)c2cnn3c(C)c(Cc4ccc(C)cc4)c(C)nc23)CC1	36	4	42	0.6	.	0.6
COc1cc(C(=O)NCc2ccccn2)ccc1OCc1c(C)noc1C	37	3	5	0.6	.	0.9
O=c1c2ccccc2nc(-c2ccccc2)n1Cc1ccc(Cl)cc1	82*	16	77*	0.2	-4	0.2
COC(=O)c1cc(NC(=O)CN2C(=O)CSC2=O)ccc1Cl	69*	8	38	0.3	0.026	0.6
SMILES	CYP2C9 inh	HIV Rev-RRE inh	CYP2C19 inh	CYP2C9 act	Cav32 inh	CYP2C19 act
O=C(O)CCC(=O)Nc1ccc(Cc2ccc(NC(=O)CCC(=O)O)cc2)cc1	4	7	5	1	-0.16	1
COc1ccc(CN(C)C(c2ccccc2)c2nnnn2-c2ccccc2C)c(OC)c1C (configuration not stated)	79*	3	94*	0.2	.	0.1
CCOCC(=O)Nc1nnc(SCCOC)s1	51*	8	1	0.5	0.79	1
CC(C)c1ccc(NC(=O)NC2CCN(CC(=O)Nc3cccc4ccccc34)CC2)cc1	13	9	56*	0.9	.	0.4
Cc1nc2c(C(=O)N3CCN(c4ccccn4)CC3)cnn2c(C)c1Cc1cccc(Cl)c1	74*	1	98*	0.3	-2.2	0
O=C(COC(=O)c1ccccn1)NC12CC3CC(CC(C3)C1)C2	22	4	80*	0.8	0.025	0.2
CCOC(=O)N1CCN(c2ccc(C(=O)c3cccc(F)c3)cc2)CC1	82*	12	67*	0.2	-2.3	0.3
Cc1cc(C)c(NC(=O)CSc2nnc(-c3ccncc3)n2Cc2ccco2)c(C)c1	38	-4	27	0.6	0.93	0.7
O=C1CC(Nc2ccc(N3CCOCC3)cc2)C(=O)N1CCc1ccccc1 (configuration not stated)	23	0	25	0.8	0.28	0.8
CCN(CC)c1ccc(NC(=O)CN2CCN(CC(=O)Nc3ccccc3F)CC2)cc1	7	-6	20	0.9	0.55	0.8
CC(C)n1c(-c2ccco2)csc1=Nc1cccnc1	60*	-3	65*	0.4	-5.2*	0.4
Cn1c(=O)n(Cc2ccccc2)c(=O)c2c1nc1n2CCCN1CCc1ccccc1	33	1	58*	0.7	-2.7	0.4
Fc1ccc(NC(=S)NN=C2CCCCCC2)cc1	8	1	10	0.9	-1.5	0.9
O=[N+]([O-])c1cc(-c2nnc(C34CC5CC(CC(C5)C3)C4)o2)cc([N+](=O)[O-])c1	-8	10	-7	1.1	.	1.1
O=C(Cc1ncc(C(F)(F)F)cc1Cl)N1CCN(c2cccc(Cl)c2)CC1	-60	15	84*	1.6	-1.1	0.2
CCn1c2ccc(Cl)cc2c2nc3ccccc3nc21	4	9	-1	1	-0.46	1
O=C(NCC(c1cccnc1)N1CCN(c2ccc(F)cc2)CC1)C1CCCCC1 (configuration not stated)	22	-4	36	0.8	0.93	0.6
O=C(CNS(=O)(=O)c1ccc2ccccc2c1)OCC(=O)c1ccc(Br)s1	-132	0	29	2.3*	-0.38	0.7
Cn1c(=O)n(C)c2cc(NS(=O)(=O)c3ccc4c(c3)CCCC4)ccc21	21	14	95*	0.8	0.14	0
Cc1ccc(C(=O)N2CCN3C(=O)c4ccccc4C23c2ccc(Cl)cc2)cc1 (configuration not stated)	38	16	86*	0.6	-5*	0.1
O=C(NCCOC12CC3CC(CC(C3)C1)C2)c1cccc(Br)c1	30	15	72*	0.7	-2	0.3
CC(C)n1c(-c2ccc(N(C)C)cc2)nc2ccccc21	62*	-2	61*	0.4	.	0.4
O=C(CSc1nnc(-c2cccnc2)n1-c1ccccc1)Nc1ccccn1	-8	0	8	1.1	1.3	0.9
